Reference: ChEMBL document CHEMBL1147789, “The search for novel TRPV1-antagonists: from carboxamides to benzimidazoles and indazolones” (Bioorg Med Chem Lett, 2006)

Experiments:
[1] = biological target: T1, Transient receptor potential cation channel subfamily V member 1 (Homo sapiens, UniProt Q8NER1); assay: Antagonist activity against capsaicin-induced intracellular calcium ion increase in CHO cells expressing human TRPV1 in FLIPR assay; type: functional, cell-based
[2] = Systemic AUC in rat at 5 mg/kg, po; type: ADME, organism-based; set-up: dose 5 mg/kg, route oral; details: in vivo
In short: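 Oral dose of 5 mpk; AUC taken from systemic blood levels.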

[3] = AUC in hepatic portal vein of rat at 5 mg/kg, po; type: ADME, organism-based, Plasma; set-up: dose 5 mg/kg, route oral
[4] = biological target: T1, Transient receptor potential cation channel subfamily V member 1; assay: Inhibition of acidic pH 5.5-stimulated current in CHO cells expressing human TRPV1 receptor by patch clamp; type: functional, cell-based
[5] = biological target: T1, Transient receptor potential cation channel subfamily V member 1; assay: Inhibition of acidic pH 5.5-stimulated current in CHO cells expressing human TRPV1 receptor at 100 nM by patch clamp; type: functional, cell-based
[6] = biological target: T2, Transient receptor potential cation channel subfamily V member 1 (Rattus norvegicus, UniProt O35433); assay: Activity against capsaicin-induced […] in CHO cells expressing rat TRPV1 assessed by patch clamp; type: functional, cell-based
T2 sequence (O35433 whole entry): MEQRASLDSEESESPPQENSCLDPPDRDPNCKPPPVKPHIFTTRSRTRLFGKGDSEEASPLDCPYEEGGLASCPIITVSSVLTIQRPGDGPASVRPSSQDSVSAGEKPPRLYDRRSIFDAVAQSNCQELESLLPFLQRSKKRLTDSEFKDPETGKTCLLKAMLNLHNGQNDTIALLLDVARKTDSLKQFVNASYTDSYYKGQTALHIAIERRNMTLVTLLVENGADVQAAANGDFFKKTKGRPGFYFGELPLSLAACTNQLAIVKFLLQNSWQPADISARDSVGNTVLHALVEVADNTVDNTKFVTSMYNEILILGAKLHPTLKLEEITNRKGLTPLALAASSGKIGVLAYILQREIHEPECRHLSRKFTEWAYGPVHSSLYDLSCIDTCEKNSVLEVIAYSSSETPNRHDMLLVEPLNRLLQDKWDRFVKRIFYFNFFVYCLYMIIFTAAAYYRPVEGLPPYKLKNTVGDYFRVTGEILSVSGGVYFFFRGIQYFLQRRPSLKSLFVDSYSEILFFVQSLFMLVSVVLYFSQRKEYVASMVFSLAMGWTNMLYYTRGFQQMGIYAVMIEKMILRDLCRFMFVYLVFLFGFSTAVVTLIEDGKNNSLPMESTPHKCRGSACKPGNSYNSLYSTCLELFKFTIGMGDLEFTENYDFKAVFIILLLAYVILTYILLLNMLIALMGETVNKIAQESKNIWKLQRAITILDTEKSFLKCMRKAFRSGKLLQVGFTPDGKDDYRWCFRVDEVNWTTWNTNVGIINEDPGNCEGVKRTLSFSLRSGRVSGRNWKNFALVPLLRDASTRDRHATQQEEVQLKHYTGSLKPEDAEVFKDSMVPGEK
In short: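 Whole-cell patch clamp on cells expressing rat TRPV1, stimulated with 500 nM capsaicin; IC50 for inhibition of the evoked response.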

[7] = biological target: Transient receptor potential cation channel subfamily V member 1 (Rattus norvegicus) (UniProt O35433); assay: Decrease in carrageenan-induced thermal hyperalgesia in rat at 30 mg/kg, po; type: functional, organism-based; set-up: dose 30 mg/kg; scale not given: the % may be the effect or the level left
Sequence of Transient receptor potential cation channel subfamily V member 1 (Rattus norvegicus) (O35433 whole entry): as above
In short: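 Rats received 0.1 mL intraplantar carrageenan, or saline for the uninflamed group, in the right hind limb. Two hours later they were dosed orally at 30 mpk. After 1 h, thermal withdrawal was retested three times on each hind paw (Hargreaves). Saline response was set as 0% hyperalgesia and carrageenan response as 100%.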

[8] = Half life in rat at 1 mg/kg, iv; type: ADME, organism-based; set-up: dose 1 mg/kg, route intravenous; details: in vivo
[9] = Volume of distribution in rat at 1 mg/kg, iv; type: ADME, organism-based; set-up: dose 1 mg/kg, route intravenous; details: in vivo, read-out: Vdss
[10] = biological target: T2, Transient receptor potential cation channel subfamily V member 1; assay: Activity at rat TRPV1 as inhibition of pH 5.5-induced currents in CHO cells
[11] = Clearance in rat at 1 mg/kg, iv; type: ADME, organism-based; set-up: dose 1 mg/kg, route intravenous; details: in vivo

T1 sequence (Q8NER1 whole entry): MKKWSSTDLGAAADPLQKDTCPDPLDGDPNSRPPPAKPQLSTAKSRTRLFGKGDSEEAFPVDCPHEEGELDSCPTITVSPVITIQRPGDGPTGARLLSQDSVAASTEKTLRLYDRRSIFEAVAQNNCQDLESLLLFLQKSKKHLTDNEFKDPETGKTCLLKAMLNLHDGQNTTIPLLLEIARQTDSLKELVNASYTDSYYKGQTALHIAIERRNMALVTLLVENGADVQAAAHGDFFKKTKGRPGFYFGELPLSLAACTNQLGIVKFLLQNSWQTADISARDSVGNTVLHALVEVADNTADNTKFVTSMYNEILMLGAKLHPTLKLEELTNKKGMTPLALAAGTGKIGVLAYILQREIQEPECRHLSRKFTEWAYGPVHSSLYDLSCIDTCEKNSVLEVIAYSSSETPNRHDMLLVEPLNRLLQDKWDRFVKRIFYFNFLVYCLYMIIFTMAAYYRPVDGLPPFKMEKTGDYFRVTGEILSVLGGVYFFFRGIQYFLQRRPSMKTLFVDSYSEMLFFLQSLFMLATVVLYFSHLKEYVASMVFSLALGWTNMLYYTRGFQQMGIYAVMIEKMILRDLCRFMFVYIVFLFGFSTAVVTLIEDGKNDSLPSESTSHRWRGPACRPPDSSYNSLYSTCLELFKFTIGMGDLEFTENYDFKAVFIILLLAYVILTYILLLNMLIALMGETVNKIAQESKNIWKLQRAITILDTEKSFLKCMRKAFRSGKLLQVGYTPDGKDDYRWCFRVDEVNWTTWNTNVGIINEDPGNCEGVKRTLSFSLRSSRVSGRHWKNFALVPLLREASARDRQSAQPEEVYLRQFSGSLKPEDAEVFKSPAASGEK

IC50 [1] [nM] | Compound | other results
270 | Cc1cccnc1-c1ccc2c(=O)n(-c3ccc(C(F)(F)F)cc3)[nH]c2n1 | –
640 | Cc1cccnc1-c1ccc(NC(=O)c2cccc(C(F)(F)F)c2)cc1 | –
24 | O=C(Nc1ccc(-c2ncccc2C(F)(F)F)cc1)c1ccc(C(F)(F)F)cc1 | AUC [2]: 0.04 µM·h; AUC [3]: 0.08 µM·h; IC50 [4]: 33 nM
370 | O=c1c2cc(-c3ncccc3C(F)(F)F)ccc2[nH]n1-c1ccc(C(F)(F)F)cc1 | –
180 | Cc1cccnc1-c1ccc2c(=O)n(-c3ccc(C(F)(F)F)cc3)[nH]c2c1 | –
170 | COc1ccccc1-c1ccc2c(=O)n(-c3ccc(C(F)(F)F)cc3)[nH]c2c1 | –
340 | O=c1c2ccccc2[nH]n1-c1ccc(C(F)(F)F)cc1 | –
2400 | O=C(Nc1ccc(-c2ncccc2C(F)(F)F)cc1)c1ccccc1 | –
22 | FC(F)(F)c1ccc(-c2nc3cc(-c4ncccc4C(F)(F)F)ccc3[nH]2)cc1 | AUC [2]: 1.25 µM·h; AUC [3]: 1.48 µM·h; inhibition [5]: 95%
160 | Cc1cccnc1-c1ccc(NC(=O)c2ccc(C(F)(F)F)cc2)cc1 | –
1500 | O=C(Nc1ccc(-c2ccccn2)cc1)c1ccc(C(F)(F)F)cc1 | –
470 | CC(C)(C)c1ccc(C(=O)Nc2ccc(-c3ncccc3C(F)(F)F)cc2)cc1 | –
224 | CC(C)(C)c1ccc(-c2nc3cc(-c4ncccc4C(F)(F)F)ccc3[nH]2)cc1 | –
35 | O=c1c2ccc(-c3ncccc3C(F)(F)F)cc2[nH]n1-c1ccc(C(F)(F)F)cc1 | IC50 [6]: 220 nM; Activity [7]: 50%; AUC [2]: 3 µM·h; half-life [8]: 3.6 h; Vd [9]: 2 L/kg; IC50 [10]: 65 nM; clearance [11]: 8 mL/min/kg; AUC [3]: 6.2 µM·h; IC50 [4]: 4 nM
170 | Cc1ccc(-c2nc3cc(-c4ncccc4C(F)(F)F)ccc3[nH]2)cc1 | –
290 | Oc1c2c(nn1-c1ccc(C(F)(F)F)cc1)NC(c1ncccc1C(F)(F)F)CC2 (stereo not drawn) | –
320 | Fc1ccc(-c2nc3cc(-c4ncccc4C(F)(F)F)ccc3[nH]2)cc1 | –
1100 | Cc1ccc(C(=O)Nc2ccc(-c3ncccc3C(F)(F)F)cc2)cc1 | –
